Measurements: ChEMBL document CHEMBL1649157, “Intracellular activity of antibiotics against Staphylococcus aureus in a mouse peritonitis model” (Antimicrob Agents Chemother, 2009)
Values after ≈ are worked out from the molar mass of the structure shown. Active and inactive are the calls of the source. No cut-off for these calls is given here.

Legend:
Staphylococcus aureus [1] = test: Bactericidal activity against Staphylococcus aureus E19977 assessed as log reduction in cfu at 20 mg/liter after 24 hrs by time-kill study; format: functional, organism-based
In short: (§1)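 In vitro kinetic model simulating antibiotic elimination without inoculum change. Exponential-phase E19977 was added at a final 10^6.3 CFU/ml. Starting drug concentration matched the human free peak, with the human half-life simulated. Samples were plated on 5% blood agar at 0, 2, 4, 6, 8, 12 and 24 h, with growth controls in each run. Results are shown as mean and range, n = 2.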

Staphylococcus aureus [2] = test: Bactericidal activity against Staphylococcus aureus E19977 assessed as log reduction in cfu at 1.5 mg/liter upto 24 hrs by time-kill study; format: functional
In short: (§2)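 Clinical bacteremia isolate (penicillin-resistant, methicillin-susceptible). Exponential-phase bacteria were placed in an in vitro kinetic model that simulates drug elimination without changing the inoculum. The starting drug level matched the human free peak serum concentration after a single dose, with simulated human elimination half-life. Samples were taken at 0, 2, 4, 6, 8, 12 and 24 h, with growth controls in each run.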

[3] = Half life in human at 1000 mg, im; format: ADME, organism-based; settings: in vivo
Staphylococcus aureus [4] = test: Antibacterial activity against Staphylococcus aureus E19977 infected in NMRI mouse assessed as log reduction in bacterial cfu in peritoneum at 200 mg/kg, sc administered 2 hrs after infection measured after 4 hrs; format: functional, organism-based; parameters: dose 200 mg/kg
In short: (§3)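 Dose–response in i.p.-infected NMRI mice (mucin adjuvant). Single doses of 200, 60, 30, 20 or 10 mg/kg were given 2 h after inoculation, with 4–16 mice per group. Peritoneal wash was sampled 4 h later and split by lysostaphin/centrifugation into total, extra- and intracellular counts, then expressed as Δlog10 CFU/ml against log dose. Vehicle controls were plotted as 0.3 mg/kg. Hill fit (variable slope); static dose interpolated.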

Staphylococcus aureus [5] = test: Antibacterial activity against Staphylococcus aureus E19977 by Etest; format: functional
Staphylococcus aureus [6] = test: Bactericidal activity against Staphylococcus aureus E19977 assessed as log reduction in cfu at 2 mg/liter after 24 hrs by time-kill study; format: functional, organism-based; in short: as §1
Staphylococcus aureus [7] = test: Bactericidal activity against Staphylococcus aureus E19977 assessed as log reduction in cfu at 2 mg/liter upto 24 hrs by time-kill study; format: functional; in short: as §2
Serum [8] = test: Protein binding in human serum at 1000 mg, im; format: ADME, cell-free
Staphylococcus aureus [9] = test: Bactericidal activity against Staphylococcus aureus E19977 assessed as log reduction in cfu at 0.5 mg/liter after 24 hrs by time-kill study; format: functional, organism-based; in short: as §1
Staphylococcus aureus [10] = test: Antibacterial activity against Staphylococcus aureus E19977 infected in NMRI mouse assessed as log reduction in extracellular bacterial cfu in peritoneum at 200 mg/kg, sc administered 2 hrs after infection measured after 4 hrs; format: functional, organism-based; parameters: dose 200 mg/kg; in short: as §3
[11] = Cmax in human at 1000 mg, im; format: ADME, organism-based; parameters: dose 1000 mg, route […]; settings: in vivo
Staphylococcus aureus [12] = test: Bactericidal activity against Staphylococcus aureus E19977 assessed as log reduction in cfu at 20 mg/liter upto 24 hrs by time-kill study; format: functional
In short: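 In vitro kinetic model: exponential-phase bacteria at a final 10^6.3 CFU/ml were exposed to a starting concentration set to the human free peak level. Elimination followed the simulated human half-life. Samples were taken at 0, 2, 4, 6, 8, 12 and 24 h and counted on 5% blood agar (detection limit 25 CFU/ml). Growth controls were included; n = 2.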

Staphylococcus aureus [13] = test: Bactericidal activity against Staphylococcus aureus E19977 assessed as log reduction in cfu at 2 mg/liter after 12 hrs by time-kill study; format: functional; in short: as §2
Staphylococcus aureus [14] = test: Antibacterial activity against Staphylococcus aureus E19977 infected in NMRI mouse assessed as log reduction in intracellular bacterial cfu in peritoneum at 200 mg/kg, sc administered 2 hrs after infection measured after 4 hrs; format: functional, organism-based; parameters: dose 200 mg/kg; in short: as §3
Staphylococcus aureus [15] = test: Bactericidal activity against Staphylococcus aureus E19977 assessed as log reduction in cfu at 9 mg/liter after 24 hrs by time-kill study; format: functional, organism-based; in short: as §1
Staphylococcus aureus [16] = test: Bactericidal activity against Staphylococcus aureus E19977 assessed as log reduction in cfu at 1.5 mg/liter after 24 hrs by time-kill study; format: functional, organism-based; in short: as §1
Staphylococcus aureus [17] = test: Antibacterial activity against Staphylococcus aureus E19977 infected in NMRI mouse assessed as log reduction in extracellular bacterial cfu in peritoneum at 10 mg/kg, sc administered as single dose 3 hrs after infection measured after 4 hrs; format: functional, organism-based; parameters: dose 10 mg/kg
In short: (§4)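 NMRI mice were infected i.p. with S. aureus E19977 in 5% mucin. A single dose (60 mg/kg or 10 mg/kg) was given 1, 2 or 3 h after inoculation, four mice per group. Peritoneal wash was sampled after 4 h of treatment and separated into total, extracellular and intracellular counts by lysostaphin/centrifugation. Δlog10 CFU/ml was calculated against vehicle-treated mice infected for the same time (5, 6 or 7 h).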

Staphylococcus aureus [18] = test: Antibacterial activity against Staphylococcus aureus E19977 infected in NMRI mouse assessed as log reduction in intracellular bacterial cfu in peritoneum at 10 mg/kg, sc administered as single dose 2 hrs after infection measured after 4 hrs; format: functional, organism-based; parameters: dose 10 mg/kg; in short: as §4
Staphylococcus aureus [19] = test: Antibacterial activity against Staphylococcus aureus E19977 infected in NMRI mouse assessed as log reduction in intracellular bacterial cfu in peritoneum at 60 mg/kg, sc administered as single dose 2 hrs after infection measured upto 19 hrs; format: functional, organism-based; parameters: dose 60 mg/kg
In short: (§5)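 NMRI mice were infected i.p. and given one or three doses (every 8 h), starting 2 h post-inoculation, at 200 mg/kg or 60 mg/kg, four mice per group. Peritoneal washes were sampled over 19 h of treatment. Total, extracellular and intracellular CFU/ml (lysostaphin separation) were compared with the pretreatment level; mean ± range, n = 2. Untreated controls were sampled only at 6 h of infection.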

Staphylococcus aureus [20] = test: Antibacterial activity against Staphylococcus aureus E19977 infected in NMRI mouse assessed as log reduction in extracellular bacterial cfu in peritoneum at 10 mg/kg, sc administered as single dose 2 hrs after infection measured after 4 hrs; format: functional, organism-based; parameters: dose 10 mg/kg; in short: as §4
Staphylococcus aureus [21] = test: Antibacterial activity against Staphylococcus aureus E19977 infected in NMRI mouse assessed as log reduction in extracellular bacterial cfu in peritoneum at 10 mg/kg, sc administered 2 hrs after infection measured after 4 hrs; format: functional, organism-based; parameters: dose 10 mg/kg
In short: (§6)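 Outbred female NMRI mice (25 to 30 g) received 0.5 ml of 10^7.7 CFU/ml inoculum in 5% mucin i.p. A single dose was given 2 h post-challenge, and mice were sampled 4 h later by 2.0 ml saline peritoneal wash, pooling two mice. Extracellular and intracellular fractions were separated by 300 × g centrifugation, lysostaphin, four HBSS washes and water lysis. Counts on blood agar; median of n = 8.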

Staphylococcus aureus [22] = test: Antibacterial activity against Staphylococcus aureus E19977 infected in NMRI mouse assessed as log reduction in intracellular bacterial cfu in peritoneum at 10 mg/kg, sc administered as single dose 3 hrs after infection measured after 4 hrs; format: functional, organism-based; parameters: dose 10 mg/kg; in short: as §4
Staphylococcus aureus [23] = test: Antibacterial activity against Staphylococcus aureus E19977 infected in NMRI mouse assessed as log reduction in extracellular bacterial cfu in peritoneum at 10 mg/kg, sc administered as single dose 1 hr after infection measured after 4 hrs; format: functional, organism-based; parameters: dose 10 mg/kg; in short: as §4
Staphylococcus aureus [24] = test: Antibacterial activity against Staphylococcus aureus E19977 infected in NMRI mouse assessed as log reduction in bacterial cfu in peritoneum at 10 mg/kg, sc administered as single dose 3 hrs after infection measured after 4 hrs; format: functional, organism-based; parameters: dose 10 mg/kg; in short: as §4
Staphylococcus aureus [25] = test: Antibacterial activity against Staphylococcus aureus E19977 infected in NMRI mouse assessed as log reduction in extracellular bacterial cfu in peritoneum at 60 mg/kg, sc administered as single dose 2 hrs after infection measured upto 19 hrs; format: functional, organism-based; parameters: dose 60 mg/kg; in short: as §5
Staphylococcus aureus [26] = test: Antibacterial activity against Staphylococcus aureus E19977 infected in NMRI mouse assessed as log reduction in bacterial cfu in peritoneum at 10 mg/kg, sc administered as single dose 2 hrs after infection measured after 4 hrs; format: functional, organism-based; parameters: dose 10 mg/kg; in short: as §4
Serum [27] = test: Protein binding in human serum at 600 mg, po; format: ADME, organism-based; settings: in vivo
Staphylococcus aureus [28] = test: Antibacterial activity against Staphylococcus aureus E19977 infected in NMRI mouse assessed as log reduction in intracellular bacterial cfu in peritoneum at 10 mg/kg, sc administered as single dose 1 hr after infection measured after 4 hrs; format: functional, organism-based; parameters: dose 10 mg/kg; in short: as §4
Staphylococcus aureus [29] = test: Antibacterial activity against Staphylococcus aureus E19977 infected in NMRI mouse assessed as log reduction in intracellular bacterial cfu in peritoneum at 10 mg/kg, sc administered 2 hrs after infection measured after 4 hrs; format: functional, organism-based; parameters: dose 10 mg/kg; in short: as §6
Staphylococcus aureus [30] = test: Antibacterial activity against Staphylococcus aureus E19977 infected in NMRI mouse assessed as log reduction in intracellular bacterial cfu in peritoneum at 60 mg/kg, sc administered 2 hrs after infection evry 8 hrs as three-dose regimen measured after 19 hrs; format: functional, organism-based; parameters: dose 60 mg/kg; in short: as §5
Staphylococcus aureus [31] = test: Antibacterial activity against Staphylococcus aureus E19977 infected in NMRI mouse assessed as log reduction in bacterial cfu in peritoneum at 60 mg/kg, sc administered as single dose 2 hrs after infection measured upto 19 hrs; format: functional, organism-based; parameters: dose 60 mg/kg; in short: as §5
Staphylococcus aureus [32] = test: Antibacterial activity against Staphylococcus aureus E19977 infected in NMRI mouse assessed as log reduction in bacterial cfu in peritoneum at 10 mg/kg, sc administered 2 hrs after infection measured after 4 hrs; format: functional, organism-based; parameters: dose 10 mg/kg; in short: as §6
Staphylococcus aureus [33] = test: Antibacterial activity against Staphylococcus aureus E19977 infected in NMRI mouse assessed as log reduction in bacterial cfu in peritoneum at 10 mg/kg, sc administered as single dose 1 hr after infection measured after 4 hrs; format: functional, organism-based; parameters: dose 10 mg/kg; in short: as §4
Staphylococcus aureus [34] = test: Antibacterial activity against Staphylococcus aureus E19977 infected in NMRI mouse assessed as log reduction in intracellular bacterial cfu in peritoneum at 60 mg/kg, sc administered as single dose 2 hrs after infection measured within 4 hrs; format: functional, organism-based; parameters: dose 60 mg/kg; in short: as §5

SMILES: CO/N=C(\C(=O)N[C@@H]1C(=O)N2C(C(=O)O)=C(COC(N)=O)CS[C@H]12)c1ccco1 [CEFUROXIME]
- Activity (Staphylococcus aureus [1]): inactive
- FC (Staphylococcus aureus [2]): 2
- half-life [3]: 1.5 h
- Activity (Staphylococcus aureus [4]): Active
- MIC (Staphylococcus aureus [5]): 2 µg/mL (≈ 4.71 µM)
- Activity (Staphylococcus aureus [6]): inactive
- FC (Staphylococcus aureus [7]): 2
- Activity (Serum [8]): 30%
- Activity (Staphylococcus aureus [9]): inactive
- Activity (Staphylococcus aureus [10]): Active
- Cmax [11]: 26000 ng/mL
- FC (Staphylococcus aureus [12]): >2
- FC (Staphylococcus aureus [13]): 2
- Activity (Staphylococcus aureus [14]): inactive
- Activity (Staphylococcus aureus [15]): inactive
- Activity (Staphylococcus aureus [16]): inactive

SMILES: CO[C@H]1/C=C/O[C@@]2(C)Oc3c(C)c(O)c4c(O)c(c(/C=N/N5CCN(C)CC5)c(O)c4c3C2=O)NC(=O)/C(C)=C\C=C\[C@H](C)[C@H](O)[C@@H](C)[C@@H](O)[C@@H](C)[C@H](OC(C)=O)[C@@H]1C [RIFAMPIN]
- Activity (Staphylococcus aureus [17]): inactive
- Activity (Staphylococcus aureus [18]): inactive
- Activity (Staphylococcus aureus [19]): inactive
- Activity (Staphylococcus aureus [1]): inactive
- Activity (Staphylococcus aureus [20]): inactive
- FC (Staphylococcus aureus [2]; in the assay text read “2.0 mg/liter” for “1.5 mg/liter”): 2
- Activity (Staphylococcus aureus [21]): inactive
- MIC (Staphylococcus aureus [5]): < 0.016 µg/mL
- Activity (Staphylococcus aureus [22]): inactive
- Activity (Staphylococcus aureus [23]): Active
- Activity (Staphylococcus aureus [6]): inactive
- FC (Staphylococcus aureus [7]): 2
- Activity (Staphylococcus aureus [9]): inactive
- Activity (Staphylococcus aureus [24]): inactive
- FC (Staphylococcus aureus [12]): >2
- Activity (Staphylococcus aureus [25]): inactive
- FC (Staphylococcus aureus [13]): 2
- Activity (Staphylococcus aureus [26]): inactive
- Activity (Serum [27]): 80%
- Activity (Staphylococcus aureus [28]): Active
- Activity (Staphylococcus aureus [15]): inactive
- Activity (Staphylococcus aureus [29]): Active
- Activity (Staphylococcus aureus [16]): inactive
- Activity (Staphylococcus aureus [30]): inactive
- Activity (Staphylococcus aureus [31]): inactive
- Activity (Staphylococcus aureus [32]): Active
- Activity (Staphylococcus aureus [33]): Active
- Activity (Staphylococcus aureus [34]): inactive
